Experimental data as given in ChEMBL document CHEMBL1152895, “Diacylhydrazine derivatives as novel potential chitin biosynthesis inhibitors: design, synthesis, and structure-activity relationship” (Eur J Med Chem, 2009).
Calls of active or inactive are those of the source. The rule behind the calls is not given here.

System: Saccharomyces cerevisiae
Assay: Inhibition of yeast chitin synthase at 100 ug/mL by high throughput assay
How it was run: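 Cell-extract enzymatic assay of chitin synthesis. Cells were pelleted at 1500 × g for 10 min at 4 °C, then broken by grinding with glass beads under liquid nitrogen. Activity was scored as percent inhibition, also converted to D = log[a/(100−a)] − log Mw.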

| inhibition | Compound |
| --- | --- |
| Active | CCCCC(CCCC)N(NC(=O)c1ccc(CC)cc1)C(=O)c1cc(C)cc(C)c1 |
| Active | CCCCC(CCCC)N(NC(=O)c1ccc(Cl)cc1Cl)C(=O)c1cc(C)cc(C)c1 |
| Active | CCCCC(CCCC)N(NC(=O)c1ccccc1Cl)C(=O)c1ccccc1 |
| Active | CCCCC(CCCC)N(NC(=O)c1ccc(Cl)cc1)C(=O)c1ccccc1OC |
| Active | CCCCC(CCCC)N(NC(=O)c1cc(OC)c(OC)c(OC)c1)C(=O)c1ccccc1Cl |
| Active | CCCCC(CCCC)N(NC(=O)c1cc(C)cc(C)c1)C(=O)c1ccc(CC)cc1 |
| Active | CCCCC(CCCC)N(NC(=O)c1cc(OC)c(OC)c(OC)c1)C(=O)c1cc(C)cc(C)c1 |
| Active | CCCCC(CCCC)N(NC(=O)c1ccc(Cl)cc1)C(=O)c1cc(C)cc(C)c1 |
| Active | CCCCC(CCCC)N(NC(=O)c1ccccc1Cl)C(=O)c1cccc(F)c1 |

More lines, now with the values behind:

| Compound | inhibition |
| --- | --- |
| CCCCC(CCCC)N(NC(=O)c1ccc(CC)cc1)C(=O)c1ccc2c(c1)OCO2 | Active |
| CCCCC(CCCC)N(NC(=O)c1cc(OC)c(OC)c(OC)c1)C(=O)c1cc(F)c(OC)c(F)c1F | Active |
| CCCCC(CCCC)N(NC(=O)c1cccc(OC)c1)C(=O)c1ccccc1 | Active |
| CCCCC(CCCC)N(NC(=O)c1ccccc1Cl)C(=O)c1ccccc1OC | 81% |
| CCCCC(CCCC)N(NC(=O)c1ccccc1Cl)C(=O)c1ccc(F)cc1 | Active |
| CCCCC(CCCC)N(NC(=O)c1ccc(CC)cc1)C(=O)c1ccccc1Cl | Active |
| CCCCC(CCCC)N(NC(=O)c1ccc(CC)cc1)C(=O)c1cc(F)c(OC)c(F)c1F | Active |
| CCCCC(CCCC)N(NC(=O)c1ccc(CC)cc1)C(=O)CCl | Active |
| CCCCC(CCCC)N(NC(=O)c1ccc(CC)cc1)C(=O)c1ccccc1OC | 79% |
| CCCCC(CCCC)N(NC(=O)c1ccccc1Cl)C(=O)c1cc(C)cc(C)c1 | Active |
